This note sets out measurements from ChEMBL document CHEMBL2169816, “Noncyclam tetraamines inhibit CXC chemokine receptor type 4 and target glioma-initiating cells” (J Med Chem, 2012).

Usually inhibition stands for how much of the control response was suppressed. As a reminder, the CC50 is the concentration at which the toxic effect on the cells reaches its halfway point. As usually defined, the EC50 is the concentration needed to bring the measured effect to its halfway point. In general, IC50 refers to the concentration that inhibits the measured activity by half.

Data set [1] concerns Mus musculus. The data set is described as follows: (§1) Toxicity in iv dosed Hsd:ICR(CD-1) mouse measured up to 14 days. The class given is organism-based. Conditions: in vivo, 336 h. In outline:
(§2)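 Single iv tail-vein injection in physiological saline (0.9% NaCl) to Hsd:ICR (CD-1) mice; groups of 4 (2 male, 2 female) at doses of 1, 2, 3, 3.5 and 4 mg/kg. Viability/mortality and clinical signs checked during first 30 min and at ~1, 2, 3, 5 h on day 1, then through days 2–15; 14-day observation; body weights recorded; necropsy of all animals.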

Data set [2] is described as follows: as §1. The class given is organism-based. The settings on record: Hsd:ICR(CD-1), in vivo. In outline:
as §2

The target of data set [3] is T1, C-X-C chemokine receptor type 4 (Homo sapiens, UniProt P61073). The settings on record: GBM2, 1 uM.
In data set [4] the target is T1, C-X-C chemokine receptor type 4. The settings on record: GBM2, 0.1 uM.
The subject of data set [5] is CD44null. The data set is described as follows: Effect on human GBM2 cell differentiation assessed as increase in CD44null cells after 7 days by flow cytometric analysis. Format: functional, cell-based. In outline:
(§3)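 Patient-derived GBM neurospheres were treated with 1 μM inhibitor for 7 days, then dissociated and blocked 15 min with 10 μg/mL human IgG. Staining was FITC anti-CD44 or IgG2b isotype, 20 min on ice in the dark, then PBS wash and propidium iodide to exclude dying cells. Flow cytometry gave CD44 null fraction and CD44 low/CD44 null ratio.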
In general terms: A flow cytometer gives signals particle by particle.

Data set [6] has as its target T1, C-X-C chemokine receptor type 4. The settings on record: GBM2, 0.1 uM. This is another data set of the same source.
For data set [7] the target is unchanged. Conditions: GBM2, 1 uM. The source holds these as a separate data set.
In data set [8] the test system is CD44null. Kind of data set: Effect on human GBM1 cell differentiation assessed as increase in CD44null cells after 7 days by flow cytometric analysis. The class given is functional, cell-based. The procedure, abridged:
as §3

Another data set relates to MT4. The data set is described as follows: (§4) Cytotoxicity against human MT4 cells expressing CXCR4 after 5 days by MTT assay. The class given is cell-based. Conditions: mt4, 120 h, 120 h. The procedure, abridged: (§5)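 MT-4 cells, infected or not with HIV-1, exposed to a range of compound concentrations and left to proliferate for 5 days. Viable cells were counted by MTT colorimetric read-out. EC50 comes from protection against virus-induced cytopathic effect and CC50 from viability of uninfected cells.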
Background: Tetrazolium dyes change colour on reduction, which living cells bring about.

In data set [9] the test system is Human immunodeficiency virus 1. Kind of data set: Antiviral activity against HIV1 infected in MT4 cells expressing CXCR4 assessed as inhibition of virus-induced cytopathic effect after 5 days. The class given is functional, organism-based. The procedure, abridged: as §5
(Protection from cytopathic effect is a common read-out in antiviral testing.)

For data set [10], the target named is T1, C-X-C chemokine receptor type 4. The data set is described as follows: Antagonist activity at human recombinant CXCR4 expressed in CHO cells assessed as inhibition of SDF1a-induced electrical impedance by dielectric spectroscopic analysis. The class given is functional, cell-based. The procedure, abridged:
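CHO cells expressing recombinant human CXCR4. Antagonist mode: SDF-1a stimulant at 1 nM. Cellular impedance was read by cellular dielectric spectroscopy after incubation at 28 °C. Reference antagonist MIP-II was included. IC50 and KB were derived from concentration–response curves.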

Data set [11] in a line: as §4. Format: cell-based. The settings on record: MT4 cells expressing CXCR4. In outline: as §5
Data set [12] concerns the target T1, C-X-C chemokine receptor type 4. Conditions: GBM2, 1 uM. This is another data set of the same source.
Data set [13] shares this target. The settings on record: GBM2, 1 uM. The source holds these as a separate data set.
The target is the same in data set [14]. Conditions: GBM2, 1 uM. The source holds these as a separate data set.
Data set [15] can be described thus: Cytotoxicity against human GBM1 assessed as cell viability after 7 days by trypan blue staining method in presence of CXCL12 relative to control. Conditions: GBM1 cells, read-out: Activity. The procedure, abridged:
(§6)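 Dissociated neurospheres (acutase, 3 min) were counted and equal numbers seeded in triplicate per condition. Cells were treated or not with CXCR4 inhibitors (1 μM), with or without CXCL12. After 7 days cells were counted and viability expressed relative to untreated control.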

Data set [16] deals with Voltage-gated inwardly rectifying potassium channel KCNH2 (Homo sapiens, UniProt Q12809). Kind of data set: Inhibition of human ERG expressed in CHOK1 cells after 5 mins by whole-cell patch clamp assay. Format: cell-based, CHO-K1.
Data set [17] can be described thus: Cytotoxicity against human GBM1 assessed as cell viability after 7 days by trypan blue staining method relative to control. Conditions: GBM1 cells, read-out: Activity. In outline: as §6
For data set [18], the target named is T1, C-X-C chemokine receptor type 4. Conditions: GBM2, 0.1 uM. The source holds these as a separate data set.
The test system of data set [19] is Mus musculus. The data set is described as follows: Toxicity in Hsd:ICR(CD-1) mouse assessed as mortality at 3 mg/kg, iv after 1 min. The class given is organism-based. More on the design: dose 3 mg/kg, route intravenous. The settings on record: in vivo. The procedure, abridged: as §2
In data set [20] the test system is GBM1. The data set is described as follows: Effect on human GBM1 cell differentiation xenografted in NOD-SCID mouse assessed as decrease in tumor size incubated for 7 days prior to xenografting measured after 40 days by MRI scanning analysis relative to control. Format: functional, cell-based. The procedure, abridged:
(§7)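 GBM1 neurospheres were pretreated in culture for 7 days, then dissociated, counted and checked for viability by trypan blue. 100.000 live cells were stereotactically injected into the right corpus striatum of 9-week-old NOD-SCID mice. At 40 days, contrast MRI (gadolinium-DTPA 0.25 mmol/kg ip) covered the whole brain and tumor volume was quantified.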

For data set [21], the system named is GBM1. The data set is described as follows: Effect on human GBM1 cell differentiation xenografted in NOD-SCID mouse assessed as decrease in tumor number incubated for 7 days prior to xenografting measured after 40 days by MRI scanning analysis relative to control. The class given is functional, cell-based. In outline: as §7
Data set [22] concerns Mus musculus. Kind of data set: Toxicity in Hsd:ICR(CD-1) mouse assessed as mortality at 2 mg/kg, iv after 1 min. Format: organism-based. The settings on record: in vivo. More on the design: dose 2 mg/kg, route intravenous. The procedure, abridged:
as §2

In the next data set the target is hERG (KCNH2) (Homo sapiens, UniProt Q12809). The data set is described as follows: Inhibition of human ERG expressed in CHOK1 cells at 10 uM after 5 mins by whole-cell patch clamp assay. The class given is cell-based. The settings on record: CHO-K1 cells expressing human ERG. The procedure, abridged: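 hERG-expressing CHO-K1 cells were tested by automated whole-cell patch-clamp, measuring inhibition of tail current. Compound was applied cumulatively at 0.1, 1 and 10 μM, 5 min each at room temperature. E-4031 served as reference.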

The target of data set [23] is T1, C-X-C chemokine receptor type 4. Conditions: GBM2, 1 uM. The source holds these as a separate data set.
Data set [24] concerns Mus musculus. Kind of data set: Toxicity in Hsd:ICR(CD-1) mouse assessed as mortality at 2.5 mg/kg, iv after 1 min. The class given is organism-based. Set-up: dose 2.5 mg/kg, route intravenous. The settings on record: in vivo.
Setting [25] is: Human immunodeficiency virus 1, MT4, 120 h.

Active and inactive are the calls of the source. The rule behind the calls is not given here. Some results are limits rather than exact numbers.

T1 sequence (P61073 whole entry): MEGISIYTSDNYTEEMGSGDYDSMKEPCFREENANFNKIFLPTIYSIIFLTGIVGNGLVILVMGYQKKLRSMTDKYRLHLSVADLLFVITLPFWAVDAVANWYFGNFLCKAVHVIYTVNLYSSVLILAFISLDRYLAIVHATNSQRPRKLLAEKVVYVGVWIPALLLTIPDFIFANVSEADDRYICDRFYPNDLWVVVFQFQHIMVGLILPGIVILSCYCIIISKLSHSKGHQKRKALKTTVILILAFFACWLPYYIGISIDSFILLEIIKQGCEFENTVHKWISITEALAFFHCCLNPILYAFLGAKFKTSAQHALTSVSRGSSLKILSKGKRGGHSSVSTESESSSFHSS
Sequence of Voltage-gated inwardly rectifying potassium channel KCNH2 (Q12809 whole entry): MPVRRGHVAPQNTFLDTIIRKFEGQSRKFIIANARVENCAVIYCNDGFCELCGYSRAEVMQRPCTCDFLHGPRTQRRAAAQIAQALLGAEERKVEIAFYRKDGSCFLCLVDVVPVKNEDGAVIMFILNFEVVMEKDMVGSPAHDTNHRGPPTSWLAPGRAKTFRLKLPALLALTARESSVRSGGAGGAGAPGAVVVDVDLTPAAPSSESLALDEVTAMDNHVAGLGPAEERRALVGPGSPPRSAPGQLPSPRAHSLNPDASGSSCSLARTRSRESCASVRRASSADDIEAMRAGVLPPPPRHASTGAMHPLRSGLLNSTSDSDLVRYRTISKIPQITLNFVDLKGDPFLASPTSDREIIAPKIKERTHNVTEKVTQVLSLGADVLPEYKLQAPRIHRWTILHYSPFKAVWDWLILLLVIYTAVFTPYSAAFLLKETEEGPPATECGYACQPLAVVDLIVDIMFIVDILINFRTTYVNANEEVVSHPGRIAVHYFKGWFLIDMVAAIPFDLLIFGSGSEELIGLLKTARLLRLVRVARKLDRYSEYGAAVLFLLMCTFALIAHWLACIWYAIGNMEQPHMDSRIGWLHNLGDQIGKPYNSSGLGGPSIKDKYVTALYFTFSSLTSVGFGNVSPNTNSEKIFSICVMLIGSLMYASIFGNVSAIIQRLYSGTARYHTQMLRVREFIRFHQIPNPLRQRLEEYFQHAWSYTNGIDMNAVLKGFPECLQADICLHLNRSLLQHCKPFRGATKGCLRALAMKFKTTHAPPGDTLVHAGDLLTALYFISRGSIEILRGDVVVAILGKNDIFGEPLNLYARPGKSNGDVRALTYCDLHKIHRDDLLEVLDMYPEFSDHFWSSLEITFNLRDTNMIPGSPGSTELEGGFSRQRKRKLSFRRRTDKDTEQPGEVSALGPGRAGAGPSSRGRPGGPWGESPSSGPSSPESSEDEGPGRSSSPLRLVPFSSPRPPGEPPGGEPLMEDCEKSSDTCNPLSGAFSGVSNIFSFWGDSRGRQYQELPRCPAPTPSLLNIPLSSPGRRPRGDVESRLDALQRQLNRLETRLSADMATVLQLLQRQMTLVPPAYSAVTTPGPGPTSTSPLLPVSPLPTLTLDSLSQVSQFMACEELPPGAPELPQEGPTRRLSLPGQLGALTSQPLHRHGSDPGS
Sequence of hERG (KCNH2) (Q12809 whole entry): as above

In the data set on Mus musculus [1], `C[C@@H]1CCCCN1CCCNCc1ccc(CNCCCN2CCCC[C@H]2C)cc1` [listing 1 of 2 here] gave an MLC of 2.5 mg/kg. Further, the MTD at 336 h in [2] worked out at 2 mg/kg.
As for `C[C@@H]1CCCCN1CCCNCc1ccc(CNCCCN2CCCC[C@H]2C)cc1` [listing 2 of 2 here], the inhibition result in data set [3], in data set [4], in [6] and in data set [7] was “inactive” throughout. Further, the outcome with CD44null [5] and in the data set on CD44null [8] was Active.
For the compound `CC1CCCCN1CCCNCc1ccc(CNCCCN2CCCCC2C)cc1` (mixture of isomers; 1), in the data set with MT4, the CC50 was > 25 µg/mL. For the same compound, the EC50 in [9] (mt4) came to 19 nM.
Consider `C[C@@H]1CCCCN1CCCNCc1ccc(CNCCCN2CCCC[C@@H]2C)cc1.Cl` (mixture of isomers), for which the IC50 was 790 nM in data set [10] and > 100 µM in [16]. For the same compound, the 50% cytotoxic concentration (CC50) at 120 h in data set [11] is 26 µM. The inhibition entry in data set [3], in data set [12], in data set [13] and in data set [7] was “Active” each time. Further, the inhibition entry in data set [4], in data set [6], in data set [14] and in data set [18] was “inactive” each time. For the same compound, the result in the data set with CD44null [5] and with CD44null [8] was Active. In addition, the viability at 168 h in [15] and in data set [17] was > 80% throughout. Further, in [9] (setting [25]), the 50% effective concentration (EC50) came to 139 nM. The compound further came in with an MLC with Mus musculus [1] of 3 mg/kg. The compound further registered an MTD at 336 h in [2] of 2.5 mg/kg. Besides, the Activity result in the data set with Mus musculus [19] is listed as “Toxic”.
In the case of `CC1CCCCN1CCCNCc1ccc(CNCCCN2CCCCC2C)cc1` (mixture of isomers; 11) [listing 1 of 2 here], the CC50 in the data set on MT4 (read-out: CC50) is > 44 µM. Moreover, in [9] (mt4), the half-maximal effective concentration (EC50) is 130 nM.
For `CC1CCCCN1CCCNCc1ccc(CNCCCN2CCCCC2C)cc1` (mixture of isomers; 11) [listing 2 of 2 here], the result in the data set with CD44null [5], in the data set on GBM1 [20], in the data set on GBM1 [21] and with CD44null [8] was Active.
Turning to `C[C@H]1CCCCN1CCCNCc1ccc(CNCCCN2CCCC[C@@H]2C)cc1.Cl`, in data set [10], the IC50 is 1100 nM. In addition, the CC50 at 120 h in [11] was > 44 µM. For the same compound, the inhibition entry in data set [3], in data set [4], in [6] and in [7] was “inactive” throughout. Moreover, the Activity entry in the data set with Mus musculus [22] is “Toxic”. For the same compound, the outcome in the data set on CD44null [5] and in the data set on CD44null [8] was Active. For the same compound, the inhibition at 5 min, 10 µM on hERG (KCNH2) was < 25%. Further, the inhibition result in data set [23] was “Active”. Moreover, the viability at 168 h in data set [15] and in [17] was > 80% each time. For the same compound, the half-maximal effective concentration (EC50) in [9] (setting [25]) is 137 nM. The same compound showed an MLC with Mus musculus [1] of 2 mg/kg. This compound also showed an MTD at 336 h in [2] of 1.5 mg/kg.
As to `C[C@@H]1CCCCN1CCCNCc1ccc(CNCCCN2CCCC[C@H]2C)cc1.Cl`, the concentration for half-maximal inhibition (IC50) in data set [10] was 350 nM; in [16], > 100 µM. Further, the half-maximal cytotoxic concentration (CC50) at 120 h in data set [11] is > 44 µM. Also, the viability at 168 h in [15] and in data set [17] was > 80% each time. Besides, the 50% effective concentration (EC50) in data set [9] (setting [25]) stood at 125 nM. In addition, the Activity entry with Mus musculus [24] was “Toxic”.
